In the library only some 2.1% were active in any assay of this set; here they are far more common.
Wee1 stabilizer – blocks degradation of human Wee1 kinase; P30291; HeLa Luc-Wee1K328M stability, luciferase luminescence; 100% = proteasome inhibitor MG132 effect; reporter increase, % at 5 µM; 220,000 tested, 1.2% active; AID 1321;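 active = activation above the mean of all tested compounds plus 3 SD, set per screening run, cut at about 8.8% in these data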;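 note: cells exposed to compound for 20 h before luminescence read; 0% = DMSO alone and 100% = MG132 at 30 µM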
zVAD death inh – L929 zVAD cell death inhibition; L929 zVAD necroptosis rescue, ATP luminescence, 24 h; with zVAD 60 µM; viability rescue, % at 10 µM; 220,000 tested, 0.38% active;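 active = activation, scaled between plate controls, above about 75%, limit read from the data; inactive = activation under that limit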;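 note: 0% = zVAD with DMSO and 100% = DMSO alone without zVAD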
Calpain2 inh – calpain II (pig) inhibition; purified calpain II, fluorogenic peptide substrate, 30 min; inhibition, % at 16 µM; 220,000 tested, 0.37% active; AID 1236;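 active = inhibition above about 50%, limit read from the data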
Pf gamet viab – inhibitors of late stage P. falciparum gametocyte viability | P. falciparum stage V gametocytes, ATP luminescence, 24 h | inhibition, % at 10.9 µM | 150,000 tested, 0.065% active;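 active = inhibition above the mean plus 3 SD of compounds within the control limits, set per campaign, cut at about 38% in these data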;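 note: 0% = DMSO wells and 100% = medium only without gametocytes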
TNF death inh – blocks TNF-alpha induced death of Jurkat FADD-/- cells. activation (protection from cell death), % at 10 µM. Jurkat FADD-/- TNF necroptosis rescue, ATP luminescence, 24 h; 0 = TNF only, 100 = no-TNF cells. AID 463075. 220,000 tested, 0.068% active;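 active = activation, meaning protection from cell death, of at least 50% relative to plate controls; inactive = activation below 50%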;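 note: necroptosis triggered by 40 ng/mL TNF-alpha added together with compound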
RBBP9 inh – inhibitors of human serine hydrolase RBBP9; O75884; recombinant RBBP9, FP-Rh probe fluorescence polarization; inhibition, % at 7.94 µM; 220,000 tested, 0.2% active; AID 1515;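 active = inhibition above the campaign mean of all tested compounds plus 3 SD, cut at about 14% in these data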;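 note: plate controls were DMSO wells with RBBP9 for no effect and wells lacking RBBP9 protein for full effect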
Target sequence (O75884 whole entry, looked up): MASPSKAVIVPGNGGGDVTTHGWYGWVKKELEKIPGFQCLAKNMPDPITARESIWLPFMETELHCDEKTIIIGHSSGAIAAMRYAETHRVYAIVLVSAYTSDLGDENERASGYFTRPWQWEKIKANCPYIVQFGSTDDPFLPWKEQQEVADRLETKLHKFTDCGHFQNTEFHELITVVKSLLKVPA
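Test system – recombinant human RBBP9 · Input – RBBP9 2.5 µM in dispensing solution, pre-mixing · Medium – Tris buffer pH 8.0, NaCl, Pluronic · Schedule – preincubation 30 min plus labeling 45 min at 25 °C · Measured by – fluorescence polarization · Measure – % inhibition · Controls – DMSO and no-protein wells · Replicates – one well per compound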
Starred values were filed as active, the others as inactive.

For Cc1ccc(Oc2ccccc2/C=C2\SC(=O)N(C)C2=O)cc1 the results were Wee1 stabilizer 3, zVAD death inh 0, Calpain2 inh 7, Pf gamet viab -8, TNF death inh 52* and RBBP9 inh -5.
`O=c1cc(NCCO)c2ccccc2o1` gave Wee1 stabilizer 1, zVAD death inh 0, Calpain2 inh -1, TNF death inh 0 and RBBP9 inh -4.
CN1CCc2nc(NC(=O)COc3ccc(C#N)cc3)sc2C1 was read as Wee1 stabilizer -1, zVAD death inh 10, Calpain2 inh 2, Pf gamet viab 7, TNF death inh 1 and RBBP9 inh -6.
For Cc1ccc(N(C(=O)Cc2cccs2)C(C(=O)NC2CCCC2)c2ccncc2)cc1 (stereo not drawn) the results were Wee1 stabilizer -1, zVAD death inh 0, Calpain2 inh 0, Pf gamet viab 1, TNF death inh 1 and RBBP9 inh -9.
Screening CC1CC(=O)c2c(cc3c(-c4c(O)cc(O)c5c(O)c6c(cc45)OC(C)CC6=O)c(O)cc(O)c3c2O)O1 (stereo not drawn) returned Wee1 stabilizer 3, zVAD death inh -1, Calpain2 inh -14, TNF death inh -11 and RBBP9 inh 26*.
Cc1ccc(S(=O)(=O)N(Cc2cc3cccc(C)c3[nH]c2=O)c2ccccc2)cc1 was read as Wee1 stabilizer 9.1*, zVAD death inh 0, Calpain2 inh 10, Pf gamet viab -17, TNF death inh -3 and RBBP9 inh -11.
For Cc1ccc(SCCNC(=S)Nc2cc(C)cc(C)c2)cc1 the results were Wee1 stabilizer 3, zVAD death inh 0, Calpain2 inh 52*, TNF death inh -11 and RBBP9 inh 6.
Screening CSc1ccc(NC(=O)c2cccnc2)cc1C#N returned Wee1 stabilizer 8.8*, zVAD death inh 1, Calpain2 inh 19, Pf gamet viab -5, TNF death inh 0 and RBBP9 inh -4.
For CNC(=O)c1ccc(Nc2nnc(-c3ccc(O)cc3)c3ccccc23)cc1 the results were Pf gamet viab -2.
`CC1(C)c2[nH]c3ccccc3c2C[C@@H]2C(=O)N(c3ccc(F)cc3F)C(=O)N21` gave Pf gamet viab -6.
For COc1ccc2cc(C3C(C#N)=C(N)OC(C)=C3C(C)=O)c(Cl)nc2c1 (stereo not drawn) the results were Wee1 stabilizer 9.0*, zVAD death inh 0, Calpain2 inh 7, Pf gamet viab -10, TNF death inh -2 and RBBP9 inh -3.
For COC(=O)/C(=C/c1ccco1)NC(=O)c1ccco1 the results were Wee1 stabilizer 1, zVAD death inh 0, Calpain2 inh 5, Pf gamet viab -2, TNF death inh 0 and RBBP9 inh -1.
`CCC1(COC(=O)Nc2cccc(Cl)c2)COC1` gave Wee1 stabilizer 1, zVAD death inh 0, Calpain2 inh -31, Pf gamet viab 11, TNF death inh -1 and RBBP9 inh -7.
Screening C=CCn1c(Sc2nc(C)cs2)nc2c1c(=O)[nH]c(=O)n2C returned Wee1 stabilizer 4, zVAD death inh 1, Calpain2 inh 53*, Pf gamet viab 16, TNF death inh -5 and RBBP9 inh -1.
Screening CC(=O)C1=C(C)OC(N)=C(C#N)C1c1ccncc1 (stereo not drawn) returned Wee1 stabilizer -3, zVAD death inh 0, Calpain2 inh 1, Pf gamet viab -6, TNF death inh -3 and RBBP9 inh -4.
`CC(NC(=O)c1ccc(F)cc1)C(=O)NC1=NCCS1` (stereo not drawn) gave Wee1 stabilizer -1, zVAD death inh -1, Calpain2 inh -21, Pf gamet viab 8, TNF death inh 0 and RBBP9 inh -4.
Cc1nc(N2CCOCC2)nc(Oc2ccccc2)c1[N+](=O)[O-] was read as Wee1 stabilizer 9.2*, zVAD death inh -1, Calpain2 inh 25, Pf gamet viab 3, TNF death inh -4 and RBBP9 inh -4.
